PubChem BioAssay AID504324 (Broad Institute, 2011)
Several values for one entry are separate records, joined by “and”; a condition that tells them apart may be missing. Equal entries are not always repeated. Activity calls are given as the source filed them.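 Rule for the calls: active = compounds lowering the signal whose fitted half-maximal concentration is at most ten times their top tested dose; inconclusive = flat curve with a 30 to 70% drop, or poor fit; inactive = rising signal, flat curve, or potency beyond limit.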

Columns and labels:
[1] = HIF pathway activation under zinc exposure, dose response, mechanism study for HIF pathway activator project, U2OS HRE-luc cells, zinc medium, dry powder (AID 504324); details: U2OS HRE-luciferase reporter, zinc medium, luminescence; at 38 µM (top of the series)
Method in brief: (§1)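 Assay system: human osteosarcoma U2OS cells stably expressing 3×HRE-driven luciferase reporter. Buffer or medium: phenol red-free DMEM, 10% FBS, plus 50 µM zinc sulfate. Compound dosing: 8-point, 3-fold compound series. Schedule: cells plated 24 h before dosing, compound exposure 24 h, 37 °C. Measured by: Steady-Glo luciferase luminescence.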

[2] = test system: U2OS HRE-luciferase reporter, zinc medium, luminescence; test: as above
Method in brief: as §1

Structure (SMILES): O=C(NCCCn1ccnc1)c1cc(-c2ccccc2)on1
- activity change, negative = decrease [1]: 1800% (inactive)

Structure (SMILES): O=C(Nc1nc2ccccc2s1)c1cc(-c2ccccc2)on1
- activity change, negative = decrease [1]: 12.6% (inactive)

Structure (SMILES): c1ccc(-c2nnc(-c3ccccn3)nc2NCc2cccnc2)cc1
- activity change, negative = decrease [1]: 3620% (inactive)

Structure (SMILES): CC1CN(Cc2ccc(O)c3ncccc23)CC(C)O1 (configuration not stated)
- activity change, negative = decrease [1]: 4.72% (inactive)

Structure (SMILES): O=C(Nc1ncc2ccccc2n1)c1cc(-c2ccccc2)on1
- activity change, negative = decrease [1]: 152% (inactive)

Structure (SMILES): C[C@H](Nc1nc(-c2ccccn2)nnc1-c1ccccc1)C1CCCCC1
- activity change, negative = decrease [1]: 5570% (inactive)

Structure (SMILES): Cc1ccc(NC(=O)c2cc(-c3ccccc3)on2)cn1
- activity change, negative = decrease [1]: 21.6% (inactive)

Structure (SMILES): C[C@@H](Nc1nc(-c2ccccn2)nnc1-c1ccccc1)c1ccccc1
- activity change, negative = decrease [1]: 4300% (inactive)

Structure (SMILES): O=C(NC1CCc2ccccc2C1)c1cc(-c2ccccc2)on1 (configuration not stated)
- activity change, negative = decrease [1]: -9.29% (inactive)

Structure (SMILES): Cc1ccccc1CNc1nc(-c2ccccn2)nnc1-c1ccccc1
- activity change, negative = decrease [1]: 5380% (inactive)

Structure (SMILES): OCC1CCN(Cc2ccc(O)c3ncccc23)CC1
- activity change, negative = decrease [1]: 29.9% (inactive)

Structure (SMILES): c1ccc(-c2nnc(-c3ccccn3)nc2N2CCC(c3ccccc3)C2)cc1 (configuration not stated)
- activity change, negative = decrease [1]: 5380% (inactive)

Structure (SMILES): O=C(c1cc(-c2ccccc2)on1)N1CCC(N2CCOCC2)CC1
- activity change, negative = decrease [1]: -1.04% (inactive)

Structure (SMILES): CC(C)(C)CCNc1nc(-c2ccccn2)nnc1-c1ccccc1
- activity change, negative = decrease [1]: 7490% (inactive) and 6820% (inactive)

Structure (SMILES): O=C(c1cc(-c2ccccc2)on1)N1CCc2cccnc21
- activity change, negative = decrease [1]: 44% (inactive)

Structure (SMILES): COc1ccc(CNc2nc(-c3ccccn3)nnc2-c2ccccc2)cc1
- activity change, negative = decrease [1]: 5130% (inactive)

Structure (SMILES): N#CC1(c2ccccc2)CCN(Cc2ccc(O)c3ncccc23)CC1
- activity change, negative = decrease [1]: 208% (inactive)

Structure (SMILES): CN1CCN(c2nc(-c3ccccn3)nnc2-c2ccccc2)CC1
- activity change, negative = decrease [1]: 1500% (inactive)

Structure (SMILES): O=C(Nc1ccc2ccccc2n1)c1cc(-c2ccccc2)on1
- activity change, negative = decrease [1]: 22.8% (inactive)

Structure (SMILES): CN1CCN(C(=O)c2cc(-c3ccccc3)on2)CC1
- activity change, negative = decrease [1]: 13.1% (inactive)

Structure (SMILES): Cc1ccc(Nc2nc(-c3ccccn3)nnc2-c2ccccc2)cn1
- activity change, negative = decrease [1]: 2240% (inactive)

Structure (SMILES): c1ccc(-c2csc(Nc3nc(-c4ccccn4)nnc3-c3ccccc3)n2)cc1
- activity change, negative = decrease [1]: 315% (inactive)

Structure (SMILES): O=C(Nc1cn2ccccc2n1)c1cc(-c2ccccc2)on1
- activity change, negative = decrease [1]: 41.5% (inactive)

Structure (SMILES): c1ccc(-c2nnc(-c3ccccn3)nc2NCCCN2CCOCC2)cc1
- activity change, negative = decrease [1]: 5050% (inactive)

Structure (SMILES): COc1cccc(CNc2nc(-c3ccccn3)nnc2-c2ccccc2)c1
- activity change, negative = decrease [1]: 4540% (inactive)

Structure (SMILES): c1ccc(-c2nnc(-c3ccccn3)nc2NCC2CCOCC2)cc1
- activity change, negative = decrease [1]: 3680% (inactive)

Structure (SMILES): Cn1c(NC(=O)c2cc(-c3ccccc3)on2)nc2ccccc21
- activity change, negative = decrease [1]: -2.21% (inactive)

Structure (SMILES): OCC1CCN(c2nc(-c3ccccn3)nnc2-c2ccccc2)CC1
- activity change, negative = decrease [1]: 1330% (inactive)

Structure (SMILES): c1ccc(-c2nnc(-c3ccccn3)nc2N2CCC(N3CCOCC3)CC2)cc1
- activity change, negative = decrease [1]: 4120% (inactive)

Structure (SMILES): c1ccc(-c2nnc(-c3ccccn3)nc2NCC2CC2)cc1
- activity change, negative = decrease [1]: 5580% (inactive)

Structure (SMILES): Cc1cccc(CNC(=O)c2cc(-c3ccccc3)on2)c1
- activity change, negative = decrease [1]: -6.77% (inactive)

Structure (SMILES): Cc1cccc(CNc2nc(-c3ccccn3)nnc2-c2ccccc2)c1
- activity change, negative = decrease [1]: 6280% (inactive)

Structure (SMILES): CN(C)CCNC(=O)c1cc(-c2ccccc2)on1
- activity change, negative = decrease [1]: 31.3% (inactive)

Structure (SMILES): O=C(NCCCO)c1cc(-c2ccccc2)on1
- activity change, negative = decrease [1]: 811% (inactive)

Structure (SMILES): Oc1ccc(CN2CCc3ccccc3C2)c2cccnc12
- activity change, negative = decrease [1]: -77.2% (inactive) and 47.2% (inactive)

Structure (SMILES): COc1ccccc1N1CCN(Cc2ccc(O)c3ncccc23)CC1
- activity change, negative = decrease [1]: 52.8% (inactive)

Structure (SMILES): c1ccc(-c2cnc(Nc3nc(-c4ccccn4)nnc3-c3ccccc3)s2)cc1
- activity change, negative = decrease [1]: 44.9% (inactive)

Structure (SMILES): O=C(NCCCN1CCOCC1)c1cc(-c2ccccc2)on1
- activity change, negative = decrease [1]: 1480% (inactive)

Structure (SMILES): c1ccc(CNc2nc(-c3ccccn3)nnc2-c2ccccc2)cc1
- activity change, negative = decrease [1]: 5410% (inactive)

Structure (SMILES): OCCCNc1nc(-c2ccccn2)nnc1-c1ccccc1
- activity change, negative = decrease [1]: 3730% (inactive)

Structure (SMILES): Cc1ccc(CNc2nc(-c3ccccn3)nnc2-c2ccccc2)cc1
- activity change, negative = decrease [1]: 6080% (inactive)

Structure (SMILES): Cc1ccc(CNC(=O)c2cc(-c3ccccc3)on2)cc1
- activity change, negative = decrease [1]: 10.4% (inactive)

Structure (SMILES): c1ccc(-c2cccc(CNc3nc(-c4ccccn4)nnc3-c3ccccc3)c2)cc1
- activity change, negative = decrease [1]: 4810% (inactive)

Structure (SMILES): c1ccc(-c2nnc(-c3ccccn3)nc2N2CCC(C3CCCCC3)C2)cc1 (configuration not stated)
- activity change, negative = decrease [1]: 4900% (inactive)

Structure (SMILES): Cn1c(-c2ccccc2)cnc1NC(=O)c1cc(-c2ccccc2)on1
- activity change, negative = decrease [1]: 19% (inactive)

Structure (SMILES): O=C(NCC1CC1)c1cc(-c2ccccc2)on1
- activity change, negative = decrease [1]: 798% (inactive)

Structure (SMILES): O=C(NCCN1CCOCC1)c1cc(-c2ccccc2)on1
- activity change, negative = decrease [1]: 1440% (inactive)

Structure (SMILES): Cc1cccc(Nc2nc(-c3ccccn3)nnc2-c2ccccc2)n1
- activity change, negative = decrease [1]: 4620% (inactive)

Structure (SMILES): O=C(NCC1CCCCC1)c1cc(-c2ccccc2)on1
- activity change, negative = decrease [1]: 158% (inactive)

Structure (SMILES): Cc1ccccc1CNC(=O)c1cc(-c2ccccc2)on1
- activity change, negative = decrease [1]: 25.4% (inactive)

Structure (SMILES): CCCCNC(=O)c1cc(-c2ccccc2)on1
- activity change, negative = decrease [1]: 1050% (inactive)

Structure (SMILES): c1ccc(-c2nnc(-c3ccccn3)nc2NCC2CCCCC2)cc1
- activity change, negative = decrease [1]: 8340% (inactive)

Structure (SMILES): c1ccc(-c2nnc(Nc3nc(-c4ccccn4)nnc3-c3ccccc3)s2)cc1
- activity change, negative = decrease [1]: 161% (inactive)

Structure (SMILES): O=C(NCc1ccccc1)c1cc(-c2ccccc2)on1
- activity change, negative = decrease [1]: 64% (inactive)

Structure (SMILES): O=C(Nc1cnc2ccccc2c1)c1cc(-c2ccccc2)on1
- activity change, negative = decrease [1]: 17.3% (inactive)

Structure (SMILES): O=C(NCCN1CCCCC1)c1cc(-c2ccccc2)on1
- activity change, negative = decrease [1]: 56.5% (inactive)

Structure (SMILES): Oc1ccc(CN2CCC(Cc3ccccc3)CC2)c2cccnc12
- activity change, negative = decrease [1]: 27.6% (inactive)

Structure (SMILES): Cc1ccc(CNc2nc(-c3ccccn3)nnc2-c2ccccc2)cc1C
- activity change, negative = decrease [1]: 4550% (inactive)

Structure (SMILES): Oc1ccc(CN2CCC3CCCCC3C2)c2cccnc12 (configuration not stated)
- activity change, negative = decrease [1]: 916% (inactive)

Structure (SMILES): O=C(Nc1ncc(-c2ccccc2)o1)c1cc(-c2ccccc2)on1
- activity change, negative = decrease [1]: 18.1% (inactive)

Structure (SMILES): Cc1cccc(NC(=O)c2cc(-c3ccccc3)on2)n1
- activity change, negative = decrease [1]: 39.8% (inactive)

Structure (SMILES): Oc1ccc(CNC2Cc3ccccc3C2)c2cccnc12
- activity change, negative = decrease [1]: 314% (inactive)

Structure (SMILES): O=C(NCCCCO)c1cc(-c2ccccc2)on1
- activity change, negative = decrease [1]: 1710% (inactive)

Structure (SMILES): c1ccc(-c2nnc(-c3ccccn3)nc2NCCc2ccccn2)cc1
- activity change, negative = decrease [1]: 4700% (inactive)

Structure (SMILES): O=C(c1cc(-c2ccccc2)on1)N1CCN(c2ccncc2)CC1
- activity change, negative = decrease [1]: -13.1% (inactive)

Structure (SMILES): Cn1c(-c2ccccc2)cnc1Nc1nc(-c2ccccn2)nnc1-c1ccccc1
- activity change, negative = decrease [1]: 210% (inactive)

Structure (SMILES): c1ccc(-c2nnc(-c3ccccn3)nc2N2CCN(c3ccncc3)CC2)cc1
- activity change, negative = decrease [1]: 4830% (inactive)

Structure (SMILES): O=C(NC1Cc2ccccc2C1)c1cc(-c2ccccc2)on1
- activity change, negative = decrease [1]: 146% (inactive)

Structure (SMILES): CC(Nc1nc(-c2ccccn2)nnc1-c1ccccc1)c1ccccc1 (configuration not stated)
- activity change, negative = decrease [1]: 4380% (inactive)

Structure (SMILES): c1ccc(-c2nnc(-c3ccccn3)nc2NCCN2CCOCC2)cc1
- activity change, negative = decrease [1]: 3780% (inactive)

Structure (SMILES): c1ccc(-c2ccc(CNc3nc(-c4ccccn4)nnc3-c3ccccc3)cc2)cc1
- activity change, negative = decrease [1]: 3920% (inactive)

Structure (SMILES): O=C(Nc1nc(-c2ccccc2)cs1)c1cc(-c2ccccc2)on1
- activity change, negative = decrease [1]: -11.2% (inactive)

Structure (SMILES): C[C@@H](Nc1nc(-c2ccccn2)nnc1-c1ccccc1)C1CCCCC1
- activity change, negative = decrease [1]: 4780% (inactive)

Structure (SMILES): c1ccc(-c2nnc(-c3ccccn3)nc2NCc2ccccn2)cc1
- activity change, negative = decrease [1]: 3330% (inactive)

Structure (SMILES): O=C(Nc1nnc(-c2ccccc2)s1)c1cc(-c2ccccc2)on1
- activity change, negative = decrease [1]: 6.48% (inactive)

Structure (SMILES): c1ccc(-c2nnc(-c3ccccn3)nc2Nc2cnc3ccccc3n2)cc1
- AC50 [2]: 10.6 µM

Structure (SMILES): CN(C)c1nc(-c2ccccn2)nnc1-c1ccccc1
- activity change, negative = decrease [1]: 3380% (inactive)

Structure (SMILES): c1ccc(-c2nnc(-c3ccccn3)nc2Nc2nc3ccccc3s2)cc1
- AC50 [2]: 5.6 µM

Structure (SMILES): CC(C)(C)OC(=O)N1CCN(Cc2ccc(O)c3ncccc23)CC1
- activity change, negative = decrease [1]: 28.3% (inactive)

Structure (SMILES): CC(C)(C)CCNC(=O)c1cc(-c2ccccc2)on1
- activity change, negative = decrease [1]: 651% (inactive)

Structure (SMILES): Oc1ccc(CNC2CCc3ccccc32)c2cccnc12 (configuration not stated)
- AC50 [2]: > 38 µM (inactive)

Structure (SMILES): O=C(c1cc(-c2ccccc2)on1)N1CCC(N2CCCC2)CC1
- activity change, negative = decrease [1]: 6.15% (inactive)

Structure (SMILES): CC(C)(C)c1ccc(CNc2nc(-c3ccccn3)nnc2-c2ccccc2)cc1
- activity change, negative = decrease [1]: 3790% (inactive)

Structure (SMILES): O=C(c1cc(-c2ccccc2)on1)N1CCC(CO)CC1
- activity change, negative = decrease [1]: 14.3% (inactive)

Structure (SMILES): c1ccc(CCNc2nc(-c3ccccn3)nnc2-c2ccccc2)cc1
- activity change, negative = decrease [1]: 4750% (inactive)

Structure (SMILES): C=CCNc1nc(-c2ccccn2)nnc1-c1ccccc1
- activity change, negative = decrease [1]: 5230% (inactive)

Structure (SMILES): Clc1cccc(CNc2nc(-c3ccccn3)nnc2-c2ccccc2)c1
- activity change, negative = decrease [1]: 4600% (inactive)
